Reference: ChEMBL document CHEMBL3763152, “Synthesis and evaluation of orally active small molecule HIV-1 Nef antagonists” (Bioorg Med Chem Lett, 2016)
Active and inactive are the calls of the source. The calls are words filed in the database; no cut-off is given here.

How the values were obtained:
[1] = Binding affinity to recombinant HIV1 Nef by SPR assay; design: species or system Human immunodeficiency virus 1
Method in brief: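 Recombinant purified Nef was immobilized on a CM5 chip, and compound was injected over a concentration range in triplicate. Binding isotherms were fitted with a heterogeneous ligand model, and KD was taken from the kinetic constants of the higher-affinity component. No binding means none seen at >50 μM compound.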

[2] = test system: Human immunodeficiency virus 1; assay: Antiviral activity against HIV1 NL4-3 infected in TZM-bl cells incubated for 3 hrs measured after 48 hrs by luciferase reporter gene assay; type: functional, organism-based; conditions: Human immunodeficiency virus 1, NL4-3, TZM-bl
Method in brief: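 TZM-bl reporter cells carry a luciferase gene driven by the HIV-1 LTR. Cells were infected short-term with HIV-1, and Nef-dependent infectivity was read out by luciferase. IC50 was derived from this read-out.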

[3] = Cytotoxicity against human TZM-bl cells by Cell Titer Blue assay; type: cell-based
Method in brief: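 TZM-bl reporter cells were treated with compound and viability was read by Cell Titer Blue. CC50 is the concentration giving 50% loss of viability.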

[4] = test system: Human immunodeficiency virus 1; assay: Binding affinity to recombinant HIV1 Nef N126A mutant at 10 uM by SPR assay
Method in brief: (§1)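 Wild-type, N126A and N126Q Nef were expressed in bacteria and purified to homogeneity. Each was covalently coupled to a CM5 biosensor chip. Compound was injected at a final 10 μM, in triplicate, and binding was measured by SPR on a Biacore T100.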

[5] = test system: Human immunodeficiency virus 1; assay: Binding affinity to recombinant HIV1 Nef N126Q mutant at 10 uM by SPR assay; method in brief: as §1
[6] = Tmax in C3H mouse at 10 mg/kg, po administered through solution of 5% N-methyl -2-pyrrolidone and 5% solutol in saline by LC-MS analysis; type: ADME, organism-based; conditions: in vivo
Method in brief: (§2)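 Plasma drug levels measured by LC-MS over time. Tmax, Cmax, AUClast, AUCinf, T1/2, Vss, clearance and %F were derived from the plasma concentration–time data.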

[7] = Cmax in C3H mouse at 2 mg/kg, iv by LC-MS analysis; type: ADME, organism-based; design: dose 2 mg/kg, route intravenous; conditions: in vivo; method in brief: as §2
[8] = Cmax in C3H mouse at 10 mg/kg, po administered through solution of 5% N-methyl -2-pyrrolidone and 5% solutol in saline by LC-MS analysis; type: ADME, organism-based; design: dose 10 mg/kg, route oral; conditions: in vivo; method in brief: as §2
[9] = AUClast in C3H mouse at 2 mg/kg, iv by LC-MS analysis; type: ADME, organism-based; design: dose 2 mg/kg, route intravenous, time 0 - last; conditions: in vivo; method in brief: as §2
[10] = AUC(last) in C3H mouse at 10 mg/kg, po administered through solution of 5% N-methyl -2-pyrrolidone and 5% solutol in saline by LC-MS analysis; type: ADME, organism-based; design: dose 10 mg/kg, time 0 - last, route oral; conditions: in vivo; method in brief: as §2
[11] = AUC(infinity) in C3H mouse at 2 mg/kg, iv by LC-MS analysis; type: ADME, organism-based; design: dose 2 mg/kg, time infinity, route intravenous; conditions: in vivo; method in brief: as §2
[12] = AUC(infinity) in C3H mouse at 10 mg/kg, po administered through solution of 5% N-methyl -2-pyrrolidone and 5% solutol in saline by LC-MS analysis; type: ADME, organism-based; design: dose 10 mg/kg, route oral, time infinity; conditions: in vivo; method in brief: as §2
[13] = Half life in C3H mouse at 2 mg/kg, iv by LC-MS analysis; type: ADME, organism-based; conditions: in vivo; method in brief: as §2
[14] = Volume of distribution at steady state in C3H mouse at 2 mg/kg, iv by LC-MS analysis; type: ADME, organism-based; conditions: in vivo, read-out: Vdss; method in brief: as §2
[15] = Clearance in C3H mouse at 2 mg/kg, iv by LC-MS analysis; type: ADME, organism-based; conditions: in vivo; method in brief: as §2
[16] = Oral bioavailability in C3H mouse at 10 mg/kg administered through solution of 5% N-methyl -2-pyrrolidone and 5% solutol in saline by LC-MS analysis; type: ADME, organism-based; conditions: in vivo; method in brief: as §2
Mus musculus [17] = assay: Acute toxicity in C3H mouse assessed as overall behavior at 2.5 mg/kg, iv SID for 4 days; type: organism-based; conditions: in vivo, 96 h
Mus musculus [18] = assay: Acute toxicity in C3H mouse assessed as body condition at 2.5 mg/kg, po SID for 4 days; conditions: in vivo, 96 h
Mus musculus [19] = assay: Acute toxicity in C3H mouse assessed as change in body weight at 2.5 mg/kg, po SID for 4 days; conditions: in vivo, 96 h
[20] = test system: Human immunodeficiency virus 1; assay: Binding affinity to recombinant HIV1 Nef at >50 uM by SPR assay
U-87MG ATCC = assay: Inhibition of Nef-dependent HIV1 NL4-3 replication infected in human U87MG cells expressing CD4 and CXCR4 at 3 uM incubated for 1 hr measured after 4 days by immunoassay; type: cell-based; conditions: Human immunodeficiency virus 1
Method in brief: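 U87MG/CD4/CXCR4 cells received compound at 3 μM final; wild-type or ΔNef HIV-1 NL4-3 was added one hour later. Replication was measured at 4 days as p24 Gag by AlphaLISA ELISA and expressed as percent of DMSO control, mean ± S.E., n=4.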

[21] = Cytotoxicity against human U87MG cells expressing CD4 and CXCR4 up to 10 uM by Cell Titer Blue assay; type: cell-based; conditions: u-87mg atcc
Mus musculus [22] = assay: Acute toxicity in C3H mouse assessed as change in body weight at 10 mg/kg, po BID for 4 days; type: organism-based; conditions: in vivo, 96 h
Mus musculus [23] = assay: Acute toxicity in C3H mouse assessed as change in body weight at 50 mg/kg, po SID for 5 days; type: organism-based; conditions: in vivo, 120 h
[24] = Tmax in C3H mouse at 10 mg/kg, po administered through suspension of 0.5% w/v sodium-carboxymethyl cellulose with 0.1% v/v Tween80 by LC-MS analysis; type: ADME, organism-based; conditions: in vivo; method in brief: as §2
[25] = Cmax in C3H mouse at 10 mg/kg, po administered through suspension of 0.5% w/v sodium-carboxymethyl cellulose with 0.1% v/v Tween80 by LC-MS analysis; type: ADME, organism-based; design: dose 10 mg/kg, route oral; conditions: in vivo; method in brief: as §2
[26] = AUC(last) in C3H mouse at 10 mg/kg, po administered through suspension of 0.5% w/v sodium-carboxymethyl cellulose with 0.1% v/v Tween80 by LC-MS analysis; type: ADME, organism-based; design: dose 10 mg/kg, route oral, time 0 - last; conditions: in vivo; method in brief: as §2
[27] = AUC(infinity) in C3H mouse at 10 mg/kg, po administered through suspension of 0.5% w/v sodium-carboxymethyl cellulose with 0.1% v/v Tween80 by LC-MS analysis; type: ADME, organism-based; design: dose 10 mg/kg, route oral, time infinity; conditions: in vivo; method in brief: as §2
Mus musculus [28] = assay: Acute toxicity in C3H mouse assessed as body condition at 5 mg/kg, iv SID for 4 days; type: organism-based; conditions: in vivo, 96 h
Mus musculus [29] = assay: Acute toxicity in C3H mouse assessed as body condition at 10 mg/kg, po BID for 4 days; type: organism-based; conditions: in vivo, 96 h
Mus musculus [30] = assay: Acute toxicity in C3H mouse assessed as body condition at 50 mg/kg, po SID for 5 days; type: organism-based; conditions: in vivo, 120 h
Mus musculus [31] = assay: Acute toxicity in C3H mouse assessed as overall behavior at 5 mg/kg, iv SID for 4 days; type: organism-based; conditions: in vivo, 96 h
Mus musculus [32] = assay: Acute toxicity in C3H mouse assessed as overall behavior at 10 mg/kg, po BID for 4 days; type: organism-based; conditions: in vivo, 96 h
Mus musculus [33] = assay: Acute toxicity in C3H mouse assessed as overall behavior at 50 mg/kg, po SID for 5 days; type: organism-based; conditions: in vivo, 120 h
Mus musculus [34] = assay: Acute toxicity in C3H mouse assessed as change in body weight at 5 mg/kg, po SID for 4 days; conditions: in vivo, 96 h
Mus musculus [35] = assay: Acute toxicity in C3H mouse assessed as change in body weight at 100 mg/kg, po SID for 12 days; type: organism-based; conditions: in vivo, 288 h
Mus musculus [36] = assay: Acute toxicity in C3H mouse assessed as body condition at 100 mg/kg, po SID for 12 days; type: organism-based; conditions: in vivo, 288 h
Mus musculus [37] = assay: Acute toxicity in C3H mouse assessed as overall behavior at 100 mg/kg, po SID for 12 days; type: organism-based; conditions: in vivo, 288 h

| SMILES | Kd [1] | IC50 [2] | CC50 [3] | Activity [4] | Activity [5] | Tmax [6] | Cmax [7] | Cmax [8] | AUC(0-t) [9] | AUC(0-t) [10] | AUC(0-inf) [11] | AUC(0-inf) [12] | half-life [13] | Vd [14] | clearance [15] | bioavailability [16] | Activity [20] | inhibition (U-87MG ATCC) | Activity [21] | Tmax [24] | other results |
| --- | --- | --- | --- | --- | --- | --- | --- | --- | --- | --- | --- | --- | --- | --- | --- | --- | --- | --- | --- | --- | --- |
| NC(=S)n1nc(-c2ccc([N+](=O)[O-])cc2)c(/N=N/c2cccc(Cl)c2)c1O | 0.0819 µM | 2.53 µM | 10 µM | inactive | inactive | 30 min | 3960 ng/mL | 418 ng/mL | 9780 ng·h/mL | 963 ng·h/mL | 9790 ng·h/mL | 1020 ng·h/mL | 128 min | 0.37 L/kg | 3.41 mL/min/kg | 2% |  |  |  |  | Activity (Mus musculus [17]): Non-toxic; Activity (Mus musculus [18]): Non-toxic; Activity (Mus musculus [19]): Non-toxic |
| O=[N+]([O-])c1ccc(-c2n[nH]c(O)c2CCc2cccc(Cl)c2)cc1 |  | > 10 µM | > 10 µM |  |  |  |  |  |  |  |  |  |  |  |  |  | inactive | inactive | Non-toxic |  |  |
| O=[N+]([O-])c1ccc(-c2n[nH]c(O)c2Cc2cccc(Cl)c2)cc1 |  | > 10 µM | > 10 µM |  |  |  |  |  |  |  |  |  |  |  |  |  | inactive | inactive | Non-toxic |  |  |
| NC(=S)n1nc(-c2ccc([N+](=O)[O-])cc2)c(CCc2cccc(Cl)c2)c1O | 0.159 µM | 0.69 µM | > 10 µM | inactive | inactive | 15 min | 4420 ng/mL | 2370 ng/mL | 2130 ng·h/mL | 6300 ng·h/mL | 2150 ng·h/mL | 6430 ng·h/mL |  | 0.83 L/kg | 13.5 mL/min/kg | 53% |  | Active | Non-toxic | 30 min | Activity (Mus musculus [22]): Non-toxic; Activity (Mus musculus [23]): Non-toxic; Cmax [25]: 5610 ng/mL; AUC(0-t) [26]: 9030 ng·h/mL; AUC(0-inf) [27]: 9480 ng·h/mL; Activity (Mus musculus [28]): Non-toxic; Activity (Mus musculus [29]): Non-toxic; Activity (Mus musculus [30]): Non-toxic; Activity (Mus musculus [31]): Non-toxic; Activity (Mus musculus [32]): Non-toxic; Activity (Mus musculus [33]): Non-toxic; Activity (Mus musculus [34]): Non-toxic |
| NC(=S)n1nc(-c2ccc([N+](=O)[O-])cc2)c(Cc2cccc(Cl)c2)c1O | 0.15 µM | 3.54 µM | > 10 µM | inactive | inactive | 60 min | 2800 ng/mL | 5810 ng/mL | 2960 ng·h/mL | 18600 ng·h/mL | 3000 ng·h/mL | 18800 ng·h/mL | 94.8 min | 0.79 L/kg | 8.56 mL/min/kg | 100% |  | Active | Non-toxic | 30 min | Activity (Mus musculus [35]): Non-toxic; Cmax [25]: 3400 ng/mL; AUC(0-t) [26]: 10700 ng·h/mL; AUC(0-inf) [27]: 11500 ng·h/mL; Activity (Mus musculus [36]): Non-toxic; Activity (Mus musculus [37]): Non-toxic |
